# Assay results: ChEMBL document CHEMBL1131076, “Synthesis of 9-deoxo-4''-deoxy-6,9-epoxyerythromycin derivatives: novel and acid-stable motilides” (1998)
# Legend:
# Type in all cases: functional
# Oryctolagus cuniculus = species: Oryctolagus cuniculus; experiment: Compound was evaluated for the prokinetic activity by measuring smooth muscle contractility from rabbit duodenum isolated tissue.
# Method in brief: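 Isolated rabbit duodenum in vitro; records induction of well-coordinated smooth muscle contractions; potency given as pED50.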
# Streptococcus sp. = experiment: In vitro antibacterial activity against the Streptococcus sp. (No. of strains used :4)
# Staphylococcus aureus = experiment: In vitro antibacterial activity against the Staphylococcus aureus (No. of strains used :5)
# Escherichia coli = experiment: In vitro antibacterial activity against the Escherichia coli (No. of strains used :5)
SMILES,pED50 (Oryctolagus cuniculus),MIC (Streptococcus sp.),MIC (Staphylococcus aureus),MIC (Escherichia coli)
CC[C@H]1OC(=O)[C@H](C)[C@@H](OC2C[C@@](C)(OC)C[C@H](C)O2)[C@H](C)[C@@H](OC2O[C@H](C)C[C@H](N(C)CCF)[C@H]2O)[C@@]2(C)C[C@H](C)[C@H](O2)[C@H](C)[C@@H](O)[C@]1(C)O (some centres not stated),6.67,,,
CC[C@H]1OC(=O)[C@H](C)[C@@H](OC2C[C@@](C)(OC)C[C@H](C)O2)[C@H](C)[C@@H](OC2O[C@H](C)C[C@H](NC)[C@H]2O)[C@@]2(C)C[C@H](C)[C@H](O2)[C@H](C)[C@@H](O)[C@]1(C)O (some centres not stated),7.64,,,
CC[C@H]1OC(=O)[C@H](C)[C@@H](OC2C[C@@](C)(OC)C[C@H](C)O2)[C@H](C)[C@@H](OC2O[C@H](C)C[C@H](N(C)CC#N)[C@H]2O)[C@@]2(C)C[C@H](C)[C@H](O2)[C@H](C)[C@@H](O)[C@]1(C)O (some centres not stated),5.71,,,
CC[C@H]1OC(=O)[C@H](C)[C@@H](OC2C[C@@](C)(OC)C[C@H](C)O2)[C@H](C)[C@@H](OC2O[C@H](C)C[C@H](N(C)C)[C@H]2O)[C@@]2(C)C[C@@H](C)[C@@H](O2)[C@H](C)[C@@H](O)[C@]1(C)O (some centres not stated),5.45,,,
CC[C@H]1OC(=O)[C@H](C)[C@@H](OC2C[C@@](C)(OC)C[C@H](C)O2)[C@H](C)[C@@H](OC2O[C@H](C)C[C@H](N(C)CC)[C@H]2O)[C@@]2(C)CC(C)=C(O2)[C@H](C)[C@@H](O)[C@H]1C (some centres not stated),7.22,,,
CC[C@H]1OC(=O)[C@H](C)[C@@H](OC2C[C@@](C)(OC)C[C@H](C)O2)[C@H](C)[C@@H](OC2O[C@H](C)C[C@H](N(C)C)[C@H]2O)[C@@]2(C)C[C@@H](C)[C@H](O2)[C@H](C)[C@@H](O)[C@]1(C)O (some centres not stated),7.8,,,
CC[C@H]1OC(=O)[C@H](C)[C@@H](OC2C[C@@](C)(OC)C[C@H](C)O2)[C@H](C)[C@@H](OC2O[C@H](C)C[C@H](N(C)Cc3ccccc3)[C@H]2O)[C@@]2(C)C[C@H](C)[C@H](O2)[C@H](C)[C@@H](O)[C@]1(C)O (some centres not stated),4,,,
CCCCN(C)[C@H]1C[C@@H](C)OC(O[C@@H]2[C@@H](C)[C@H](OC3C[C@@](C)(OC)C[C@H](C)O3)[C@@H](C)C(=O)O[C@H](CC)[C@@](C)(O)[C@H](O)[C@@H](C)[C@H]3O[C@]2(C)C[C@@H]3C)[C@@H]1O (some centres not stated),4.71,,,
CC[C@H]1OC(=O)[C@H](C)[C@@H](OC2C[C@@](C)(OC)C[C@H](C)O2)[C@H](C)[C@@H](OC2O[C@H](C)C[C@H](N(C)CCO)[C@H]2O)[C@@]2(C)C[C@H](C)[C@H](O2)[C@H](C)[C@@H](O)[C@]1(C)O (some centres not stated),8.11,> 100 µg/mL,> 100 µg/mL,> 100 µg/mL
CC[C@H]1OC(=O)[C@H](C)[C@@H](OC2C[C@@](C)(OC)C[C@H](C)O2)[C@H](C)[C@@H](OC2O[C@H](C)C[C@H](N(C)CC)[C@H]2O)[C@@]2(C)C[C@H](C)[C@H](O2)[C@H](C)[C@@H](O)[C@]1(C)O (some centres not stated),8.54,> 100 µg/mL,> 100 µg/mL,> 100 µg/mL
CC[C@H]1OC(=O)[C@H](C)[C@@H](OC2C[C@@](C)(OC)C[C@H](C)O2)[C@H](C)[C@@H](OC2O[C@H](C)C[C@H](N(C)CCN)[C@H]2O)[C@@]2(C)C[C@H](C)[C@H](O2)[C@H](C)[C@@H](O)[C@]1(C)O (some centres not stated),6.43,,,
CC[C@H]1OC(=O)[C@H](C)[C@@H](OC2C[C@@](C)(OC)C[C@H](C)O2)[C@H](C)[C@@H](OC2O[C@H](C)C[C@H](N(C)C)[C@H]2O)[C@@]2(C)C[C@H](C)[C@H](O2)[C@H](C)[C@@H](O)[C@]1(C)O (some centres not stated),7.93,> 100 µg/mL,> 100 µg/mL,> 100 µg/mL
CC[C@H]1OC(=O)[C@H](C)[C@@H](OC2C[C@@](C)(OC)C[C@H](C)O2)[C@H](C)[C@@H](OC2O[C@H](C)C[C@H](N(C)C(C)C)[C@H]2O)[C@@]2(C)C[C@H](C)[C@H](O2)[C@H](C)[C@@H](O)[C@]1(C)O (some centres not stated),7.75,,,
